Assay results taken from ChEMBL document CHEMBL1154862, “Synthesis of potent BACE-1 inhibitors incorporating a hydroxyethylene isostere as central core” (Eur J Med Chem, 2010).

Columns and labels:
Cathepsin D = Cathepsin D (Homo sapiens, UniProt P07339); assay: Inhibition of human liver cathepsin D after 20 mins by homogeneous time resolved fluorescence assay
Beta-secretase 1 [1] = molecular target: T1, Beta-secretase 1 (Homo sapiens, UniProt P56817); assay: Inhibition of BACE1 after 30 mins by homogeneous time resolved fluorescence assay
Beta-secretase 1 [2] = molecular target: T1, Beta-secretase 1; assay: Inhibition of human BACE1 in HEK293 cells stably co-transfected with mutant APP(swAPP751) assessed as Amyloid beta 1-40 level after 24 hrs by ELISA; format: cell-based
Outline: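 HEK-293 cells stably expressing Swedish mutant APP (swAPP751), grown in DMEM with 10% FCS, penicillin/streptomycin and 200 µg/mL hygromycin at 37 °C, 5% CO2. Seeded 2 × 10^4 cells/well, settled overnight, washed once with fresh medium, then inhibitor added (DMSO at most 1% final). Medium collected after 24 h; secreted Aβ1–40 measured by ELISA.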

T1 sequence (P56817 whole entry): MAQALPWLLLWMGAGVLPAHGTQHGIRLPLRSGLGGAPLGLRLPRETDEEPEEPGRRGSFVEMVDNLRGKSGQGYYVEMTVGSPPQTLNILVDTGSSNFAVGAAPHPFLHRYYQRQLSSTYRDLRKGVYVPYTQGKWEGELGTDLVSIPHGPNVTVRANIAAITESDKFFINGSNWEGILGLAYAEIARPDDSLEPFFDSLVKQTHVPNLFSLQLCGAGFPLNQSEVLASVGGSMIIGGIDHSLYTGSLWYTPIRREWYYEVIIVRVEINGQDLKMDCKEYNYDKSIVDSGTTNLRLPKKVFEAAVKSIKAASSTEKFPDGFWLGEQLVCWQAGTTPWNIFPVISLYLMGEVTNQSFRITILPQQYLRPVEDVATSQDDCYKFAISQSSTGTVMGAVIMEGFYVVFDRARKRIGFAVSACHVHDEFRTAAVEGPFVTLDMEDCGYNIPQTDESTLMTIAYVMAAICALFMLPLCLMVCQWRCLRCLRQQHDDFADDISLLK
Sequence of Cathepsin D (P07339 65-162 limits assumed): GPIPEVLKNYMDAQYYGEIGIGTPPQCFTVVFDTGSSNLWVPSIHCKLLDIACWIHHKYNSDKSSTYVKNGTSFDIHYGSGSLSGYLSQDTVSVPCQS
Sequence of Cathepsin D (P07339 169-412 limits assumed): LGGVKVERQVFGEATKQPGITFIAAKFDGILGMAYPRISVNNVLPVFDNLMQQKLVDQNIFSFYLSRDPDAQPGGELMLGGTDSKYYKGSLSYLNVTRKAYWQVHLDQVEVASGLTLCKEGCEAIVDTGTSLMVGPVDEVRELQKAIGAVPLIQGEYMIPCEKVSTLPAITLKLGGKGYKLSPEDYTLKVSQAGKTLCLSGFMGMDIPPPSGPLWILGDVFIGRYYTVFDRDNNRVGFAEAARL

SMILES	IC50 (Cathepsin D)	IC50 (Beta-secretase 1 [1])	IC50 (Beta-secretase 1 [2])
CNC(=O)c1cc(C(=O)N[C@@H](COCc2cc(F)cc(F)c2)[C@@H](O)C[C@@H](C)C(=O)N[C@H](C(=O)NCc2ccccc2)C(C)C)cc(N(C)S(C)(=O)=O)c1	> 5000 nM	1260 nM	
CC(C)[C@H](NC(=O)[C@H](C)C[C@H](O)[C@H](COCc1ccccc1)NC(=O)c1cc(C(=O)N[C@H](C)c2ccccc2)cc(N(C)S(C)(=O)=O)c1)C(=O)NCc1ccccc1	41 nM	3.6 nM	1000 nM
CC(C)[C@H](NC(=O)[C@H](C)C[C@H](O)[C@H](COc1cc(F)cc(F)c1)NC(=O)c1cc(C(=O)N[C@H](C)c2ccccc2)cc(N(C)S(C)(=O)=O)c1)C(=O)NCc1ccccc1	59 nM	3.1 nM	160 nM

Continued, values first:

IC50 (Cathepsin D)	IC50 (Beta-secretase 1 [1])	IC50 (Beta-secretase 1 [2])	SMILES
> 5000 nM	> 10000 nM		C[C@H](C[C@H](O)[C@H](COCc1cc(F)cc(F)c1)NC(=O)c1cc(C(=O)N[C@H](C)c2ccccc2)cc(N(C)S(C)(=O)=O)c1)C(=O)NC1CC1
0.63 nM	10000 nM		CSCC[C@H](NC(=O)[C@@H](NC(=O)OC(C)(C)C)C(C)C)C(=O)N[C@@H](COCc1cc(F)cc(F)c1)[C@@H](O)C[C@@H](C)C(=O)N[C@H](C(=O)NCc1ccccc1)C(C)C
210 nM		4500 nM	CC(C)[C@H](NC(=O)[C@H](C)C[C@H](O)[C@H](COCc1cc(F)cc(F)c1)NC(=O)c1cc(C(=O)N[C@H](C)c2ccccc2)cc(N(C)S(C)(=O)=O)c1)C(=O)NCc1ccccc1
120 nM	10 nM	340 nM	CC(C)[C@H](NC(=O)[C@@H](C)C[C@H](O)[C@H](COc1cc(F)cc(F)c1)NC(=O)c1cc(C(=O)N[C@H](C)c2ccccc2)cc(N(C)S(C)(=O)=O)c1)C(=O)NCc1ccccc1
